ChEMBL document CHEMBL4765412, “(±)-trans-2-phenyl-2,3-dihydrobenzofurans as leishmanicidal agents: Synthesis, in vitro evaluation and SAR analysis” (Eur J Med Chem, 2020)

Columns and labels:
[1] = tested on: Leishmania donovani; assay: Antileishmanial activity against Leishmania donovani MHOM/ET/67/L82 amastigotes assessed as growth inhibition incubated for 70 hrs by resazurin based inverted microscopic analysis; assay type: functional, organism-based; settings: Leishmania donovani, MHOM/ET/67/L82, 70 h
How it was run: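 Axenic L. donovani amastigotes (MHOM/ET/67/L82); racemates tested unless stated; miltefosine as positive control. Some values come from a separate run and were rescaled by that run's relative miltefosine IC50.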

[2] = tested on: L6; assay: Cytotoxicity against rat L6 cells assessed as reduction in cell viability incubated for 70 hrs by resazurin staining based inverted microscopic analysis; settings: L6, 70 h
How it was run: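 Rat L-6 skeletal myoblast line; racemates tested unless stated.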

[3] = Selectivity index, ratio of IC50 for cytotoxicity against rat L6 cells to IC50 for antileishmanial activity against Leishmania donovani MHOM/ET/67/L82 amastigotes; assay type: toxicity, cell-based; settings: read-out: Ratio IC50
[4] = Metabolic stability in mouse liver microsomes assessed as metabolite formation by ester hydrolysis at 100 umol/L incubated for 90 mins in absence of UDPGA by LC-MS analysis; settings: 1.5 h, 100 µM
[5] = Metabolic stability in mouse liver microsomes assessed as metabolite formation by glucuronidation at 100 umol/L incubated for 90 mins in presence of UDPGA by LC-MS analysis; settings: 1.5 h, 100 µM

For `OC[C@H]1c2cc(-c3ccc(O)cc3)ccc2O[C@@H]1c1ccc(O)cc1` (racemic), the IC50 [1] was 16.5 µM, the IC50 [2] was 44.5 µM and the selectivity ratio [3] was 2.7.
For `CC(C)OC(=O)/C=C/c1cc(O)c2c(c1)[C@H](C(=O)OC(C)C)[C@@H](c1ccc(O)c(O)c1)O2` (racemic), the IC50 [1] was 0.54 µM, the Drug metabolism [4] was “Metabolite_Detected” and the Drug metabolism [5] was “Metabolite_Detected”. The IC50 [2] was 10.2 µM and the selectivity ratio [3] was 18.9.
With `OC[C@H]1c2cc(-c3cccnc3F)ccc2O[C@@H]1c1ccc(O)cc1` (racemic) the IC50 [1] was 18.8 µM, the IC50 [2] was 52.4 µM and the selectivity ratio [3] was 2.8.
`Cc1ccc(-c2ccc3c(c2)[C@H](CO)[C@@H](c2ccc(O)cc2)O3)s1` (racemic) showed an IC50 [1] of 16.1 µM, an IC50 [2] of 15.8 µM and a selectivity ratio [3] of 1.
Work on `COc1ccc([C@H]2Oc3ccc(/C=C/C(=O)OC(C)(C)C)cc3[C@@H]2CF)cc1OC` (racemic) yielded an IC50 [1] of 13 µM, an IC50 [2] of 34 µM and a selectivity ratio [3] of 2.6.
Work on `O=S(=O)(OC[C@H]1c2ccccc2O[C@@H]1c1ccc(OS(=O)(=O)c2ccccn2)cc1)c1ccccn1` (racemic) yielded an IC50 [1] of 6.31 µM, an IC50 [2] of 189 µM and a selectivity ratio [3] of 29.9.
`O=Cc1ccc(-c2ccc3c(c2)[C@H](CO)[C@@H](c2ccc(O)cc2)O3)cc1` (racemic) gave an IC50 [1] of 37.7 µM, an IC50 [2] of 55.9 µM and a selectivity ratio [3] of 1.5.
Work on `C/C=C/c1cc(OC)c2c(c1)[C@H](C)[C@@H](c1ccc(O)c(OC)c1)O2` (racemic) [LICARIN A] yielded an IC50 [1] of 6.45 µM, an IC50 [2] of 6.21 µM and a selectivity ratio [3] of 1.
